# Rows were chosen to be rich in hits. Some 2.6% of all compounds tested hit in one or more screens of this group.
# S100A4 inh HTS – inhibitors of human S100A4 binding to myosin IIA peptide; actives 0.14% (n = 360,000); inhibition, % at 10.7 µM; P26447; S100A4/TAMRA-MyoIIA peptide fluorescence polarization;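 active means mean inhibition of at least 70% across replicates, with every replicate also reaching that level; inconclusive means mean inhibition reaches 70% but some replicates fall short; inactive means mean inhibition below 70%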
# Target sequence (P26447 whole entry, looked up): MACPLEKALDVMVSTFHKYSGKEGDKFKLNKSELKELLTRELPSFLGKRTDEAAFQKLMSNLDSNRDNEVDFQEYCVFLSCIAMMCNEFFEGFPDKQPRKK
#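 Material: S100A4 monomer protein | Medium: HEPES pH 7.2 with CaCl2, KCl, NaCl, DTT, Triton | Reagent: Labelled myosin peptide probe, 5 nM | Doses: One dose per compound | Times: 5 min incubation before reading | Benchmarks: Neutral control DMSO, positive control TFP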
# rRNA inh HTS – inhibitors of bacterial rRNA selective over humanized ribosomes; E. coli WT GFP vs humanized-ribosome RFP mutants, fluorescence, 24 h; active compounds read low; DMSO median 0, no signal -100; GFP signal change (wild-type ribosome), % (test concentration not listed); actives 1.6% (n = 350,000);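 active means significant combined selectivity score with lowered wild-type GFP, culture density cut under 30%, mutant RFP and density less affected; inactive means any of these conditions unmet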
# HIV Env fusion – inhibitors of HIV Env-mediated cell fusion; HeLa-JRFL Env/CEM21 cell fusion, luciferase; inhibition, % at 12.3 µM; actives 1.1% (n = 360,000);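 active means mean replicate inhibition score of at least 50 and every replicate individually at or above 50; inconclusive means only one of the two criteria met; inactive means mean below 50 and not all replicates reaching 50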;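 further: 0% = plate neutral controls and 100% = maraviroc near 300 nM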
# Vif imaging – inhibitors of HIV Vif. inhibition, % at 7.49 µM. HEK293T cells, Vif self-association by quenched fluorescence, imaging, 24 h. actives 0.35% (n = 340,000); in the data active means inhibition above about 50%, passing the limit was not always enough; inconclusive means no clear call, values can overlap the other calls; inactive means below about 31%
# miR-122 sensor – miR-122 inhibition in Huh7 cells | Huh7 miR-122 Renilla luciferase sensor, 48 h; neutral wells = 0, positive control = 100 | actives 0.3% (n = 340,000) | activation (reporter increase), % at 12.5 µM | AID 602342;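 active means mean replicate activation score at least 90 and every replicate individually at or above 90; inconclusive means only one of the two criteria met; inactive means neither criterion met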;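 further: higher luciferase means less miR-122 activity so hits act as miR-122 inhibitors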
# FN deposition inh – fibronectin deposition inhibition; AH1F fibroblasts, Alexa488-fibronectin deposition fluorescence, overnight; inhibition, % at 12.6 µM; actives 0.086% (n = 350,000); AID 743247;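 active means mean inhibition across replicates of 30% or more, regardless of how many single replicates reach that level; inconclusive means mean under 30% yet at least half of replicates reach 30%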;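 further: positive control wells lacked labelled fibronectin entirely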
#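 Material: AH1F fibroblast monolayer depositing Alexa488-labelled fibronectin into matrix | Input: 10000 AH1F cells/well | Medium: DMEM plus 2% serum, read in PBS | Reagent: Alexa488-fibronectin, 24 nM final in well | Compound dosing: One dose per compound, pinned | Schedule: 1 h adhesion, overnight exposure | Measured by: Fluorescence at 485 nm excitation, 525 nm emission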
# Active calls of the source: *; i = inactive; ? = inconclusive; . = no result shown; ! = not active in a repeat; [ ] = dose if it differs, or a comment.
SMILES,S100A4 inh HTS,rRNA inh HTS,HIV Env fusion,Vif imaging,miR-122 sensor,FN deposition inh
C[C@H]1CN([C@@H](C)CO)C(=O)Cc2cc(NC(=O)CCN3CCOCC3)ccc2O[C@H]1CN(C)S(=O)(=O)c1cn(C)cn1,1.2,0.7,-25.3[16.7 µM],.,22.3[16.7 µM],.
CCCCc1c(-c2ccccc2OC)ncn1CCc1ccccc1,-6.5,-61.0,13.2,.,.,5.2
COc1cc(/C=C/C(=O)OCC(=O)N(C)Cc2ccccc2)ccc1O,-3.9,.,-1.5,51.2*,.,3.1
Cc1ccc(-c2nc(CSCC(=O)N3CCOCC3)c(C)o2)cc1,.,.,27.8,-3.0,.,-8.4
CCC(=O)Nc1ccc2c(c1)OC[C@@H](C)N(C(=O)Cc1ccccn1)C[C@H](C)[C@H](OC)CN(C)C2=O,.,-0.2,.,.,.,-1.8
C[C@@H]1CN([C@@H](C)CO)C(=O)c2cc(C3=CCCCC3)cnc2O[C@H]1CN(C)Cc1ccccc1F,-29.9,-1.9,10.2[16.7 µM],.,20.6[16.7 µM],-7.4
C[C@@H]1CN([C@H](C)CO)C(=O)c2cc(-c3ccc(F)cc3)cnc2O[C@@H]1CN(C)C(=O)Nc1ccc(F)cc1,.,-5.8,-2.2[16.7 µM],.,2.8[16.7 µM],-2.6
CCC(=O)Nc1ccc2c(c1)C(=O)N(C)C[C@H](OC)[C@H](C)CN(C(=O)C1CCC1)[C@H](C)CO2,15.5,-1.1,.,.,3.4[16.7 µM],4.6
Cc1nn(C)cc1NC(=O)C[C@H]1CC[C@@H]2[C@@H](COc3ccc(NC(=O)C4CCC4)cc3C(=O)N2C)O1,.,-6.9,60.4*[16.7 µM],.,1.8[16.7 µM],-17.1
CN1CCN(C(=O)C[C@@H]2CC[C@H]3[C@@H](COc4ccc(NC(=O)C5CCC5)cc4C(=O)N3C)O2)CC1,10.3,3.1,.,.,.,-6.4
COc1ccc(Oc2nc3c(c(=O)n(C)c(=O)n3C)n2C)cc1,-3.7,13.9,?,-14.7,1.1,-2.5
Cn1nc(CC(=O)Nc2ccc3c(c2)CCC3)c2ccccc2c1=O,.,.,78.8*,-6.6,5.5,1.1
CC(=O)C1=C(C)NC(SCC(=O)c2ccc(Cl)c(Cl)c2)=C(C#N)C1c1ccco1 (stereo not given),2.1,1.4,.,82.1*,-4.3,.
O=C(O)CSCC(=O)NCc1c(Cl)cccc1Oc1ccccc1,0.6,.,7.6,-0.3,-2.3,-3.6
Cn1nnnc1Sc1ncnc2scc(-c3ccc(F)cc3)c12,.,.,83.5*,52.3*,-24.4,.
N#Cc1ccccc1NC(=O)CN1C(=O)NC2(CCCC2)C1=O,4.1,5.5,-2.1,10.2,1.1,0.7
Cc1cc(C(=O)Nc2cccc3c2O[C@H](CN(C)Cc2ccc(C(F)(F)F)cc2)[C@@H](C)CN([C@H](C)CO)C3=O)n(C)n1,6.4,-8.1,5.0[16.7 µM],.,276.3*[16.7 µM],.
C[C@H](CO)N1C[C@H](C)[C@@H](CN(C)Cc2ccc(C(F)(F)F)cc2)Oc2ccc(NC(=O)Nc3ccc(C(F)(F)F)cc3)cc2CC1=O,-6.4,2.8,58.4*[16.7 µM],.,-10.9[16.7 µM],.
CCOC(=O)C(=N/O)/C(C)=N/NC(=O)C(=O)Nc1ccc(Cl)cc1,-1.0,-20.4*,9.9,7.6,.,6.1
Cc1cc(Cl)ccc1OCC(=O)N1CCCN(C(=O)COc2ccc(Cl)cc2C)CC1,.,.,115.2*,.,.,-1.4
COc1ccc(C2(c3ccc(OC)cc3)NC(=O)N(CC(=O)NC3(C#N)CCCC3)C2=O)cc1,-2.1,-2.4,-2.0,0.2,.,1.7
Nc1[nH]c(C(=O)c2ccccc2)c(-c2ccc(Cl)c(Cl)c2)c1C(=O)NCCc1c[nH]c2ccccc12,-3.8,.,-206.3,.,.,0.5
O=C(C[C@H]1C[C@@H]2c3cc(NS(=O)(=O)c4ccc(F)cc4)ccc3O[C@@H]2[C@H](CO)O1)NCCc1ccccc1,-15.9,1.1,75.1*[16.7 µM],.,2.3[16.7 µM],.
O=S(=O)(/N=C(/Nc1ccc(Cl)c(S(=O)(=O)Nc2ccccc2Cl)c1)c1ccc(F)cc1)c1ccccc1,-1.3,-28.2*!,4.9,-1.9,?,-0.2
C=CCCCOc1ccc(C(=O)O)cc1,.,.,17.8,57.8*,-3.2,-8.0
SMILES,S100A4 inh HTS,rRNA inh HTS,HIV Env fusion,Vif imaging,miR-122 sensor,FN deposition inh
O=C(/C=C/c1ccc(Cl)cc1)NC(=S)Nc1ccccc1C(=O)O,3.8,-18.1*,-51.1,22.5,.,-0.4
Cc1ccc(C(=O)NC(=S)Nc2ccccc2N2CCOCC2)cc1C,.,.,.,-8.8,-4.3,.
O=S(=O)(NCCC1=CCCCC1)c1cccc(Br)c1,12.1,-50.0,.,-11.5,.,-5.7
CCOc1cc(-c2c(C#N)c(=O)[nH]c3c2c(C)nn3-c2ccc(F)cc2)ccc1O,.,.,56.8*,.,1.3,0.8
CCc1cccc(NC(=O)Cn2c3[n+](c4ccc(C(F)(F)F)cc42)CCCCC3)c1,-4.9,-44.7*,-26.7,2.1,.,7.0
Nc1ncnc2c1ncn2[C@@H]1O[C@H](COP(=O)(O)OP(=O)(O)OP(=O)(O)O)[C@@H](O)[C@H]1O,-1.8,-6.7,9.1,-3.6,-12.1,-0.6
CCOC(=O)C1=C(O)/C(=C/c2ccc(-c3ccccc3C(=O)O)o2)SC1=Nc1ccc(C)cc1,11.3,-1.0,-8.8,-8.7,3.7,-3.6
CCN(Cc1ccccc1)C(=O)COC(=O)c1cnc(C)cn1,1.6,7.2,-28.2,25.5,4.9,7.6
CC(=O)Nc1cccc(-c2ccnc3c2CC(C(=O)Nc2ccc4c(c2)OCO4)O3)c1 (stereo not given),0.4,-21.9*,-3.7,16.0,-2.6,-8.7
CSc1ccc(/C=N/n2c(C3CCCCC3)n[nH]c2=S)cc1,-4.0,-12.2,21.8,-9.8,-5.5,-3.8
COc1cc(C(C[N+](=O)[O-])c2c(N)n(C)c(=O)n(C)c2=O)ccc1O (stereo not given),-3.5,0.8,-11.5,1.7,.,-0.2
Cc1cnc(C(=O)OCC(=O)c2ccccc2)cn1,94.1*,-1.4,-3.7,-9.4,.,-2.3
CO[C@@H]1CC[C@H]2CCOc3c(C#N)cccc3C(=O)N(C)[C@@H](C)C(=O)N(C)C[C@H]1O2,1.1,4.2,6.3[16.7 µM],.,.,1.6
CNS(=O)(=O)c1cccc(C(=O)OCC(=O)c2c(N)n(C)c(=O)n(C)c2=O)c1,-5.7,-1.6,-5.3,-0.6,.,9.7
C[C@@H]1CN([C@@H](C)CO)C(=O)Cc2cc(NC(=O)Nc3ccc(C(F)(F)F)cc3)ccc2O[C@@H]1CN(C)C(=O)Nc1cccc2ccccc12,-4.9,0.4,-16.0[16.7 µM],.,264.9*[16.7 µM],.
CCCn1nc(C(=O)Nc2ccc3nc(N4CCOCC4)sc3c2)ccc1=O,-1.0,3.8,85.3*,-8.7,.,-12.9
COc1ccccc1Cn1c(/C=C/c2ccccc2)nc2ccccc21,.,.,1.2,3.2,.,-6.6
COc1ccccc1N(C(=O)CCl)c1cn(C(C)=O)c2ccccc12,0.5,-30.8,23.8,-2.9,1.5,-0.9
CCCCNc1cccc2c1S(=O)(=O)N(CCCC)CC(COCc1ccccc1)O2 (stereo not given),-13.2,.,61.1*,.,33.8,-0.4
COc1ccc(N2CCN(c3ncnc4c3cnn4-c3ccc(C)cc3C)CC2)cc1,-0.2,6.2,.,-7.9,12.8,.

# From PubChem BioAssay
